For series [1], the system named is Leishmania donovani. Put plainly: Antileishmanial activity against Leishmania donovani amastigote forms infected in Balb/c mouse assessed as inhibition of parasitic burden in liver at 50 mg/kg, ip administered for 5 consecutive days measured up to 7 weeks post treatment by Giemsa staining based assay. In kind it is functional, organism-based.
Series [2] relates to Leishmania donovani. The series is described as follows: Antileishmanial activity against Leishmania donovani amastigote forms infected in Balb/c mouse assessed as inhibition of parasitic burden in liver at 25 mg/kg, ip co-treated with 5 mg/kg, po miltefosine administered for 5 consecutive days measured on day 4 and 7 post last treatment by Giemsa staining based assay relative to control. In kind it is functional. An outline of the steps: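 Combination study with seven groups of 5 infected BALB/c mice, including vehicle (8% DMSO i.p.), infected untreated and miltefosine-alone groups. Treatment daily for 5 days, test compound i.p. and miltefosine orally. Mice killed on days 4 and 7 post-treatment; liver and spleen parasite load counted on Giemsa-stained stamp smears and expressed as LDU relative to infected untreated mice. Mean ± SD, n = 5, three independent experiments.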

Series [3] can be described thus: Metabolic stability in mouse liver S9 fractions at 1 mM after 60 mins in presence of NADPH by HPLC method. In kind it is ADME. As to conditions: read-out: Stability.
Series [4] is described as follows: Selectivity index, ratio of CC50 for mouse J774 cells to IC50 for Leishmania donovani MHOM/IN/80/DD8 amastigote forms infected in mouse J774 cells. In kind it is toxicity, cell-based. As to conditions: read-out: Ratio CC50/IC50. An outline of the steps: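 CC50: Vero or J774 cells (1×10^5/well) exposed 72 h to seven two-fold dilutions, 500–7.81 μM; MTT 2 h at 37 °C, formazan in DMSO read at 540 nm. IC50: luciferase-expressing Dd8 amastigotes in J774 macrophages (1:8), 72 h, luminescence, four-parameter Hill fit. SI = CC50/IC50, IC50 mean of three experiments.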

Series [5] in a line: Stability in pH 1.2 simulated gastric fluid at 5 ug/ml after 120 mins by HPLC method. An outline of the steps:
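Incubated in simulated gastric fluid (pH 1.2) or simulated intestinal fluid (pH 6.5); percentage remaining intact determined after 120 min.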

Series [6] relates to Leishmania donovani. The series is described as follows: Antileishmanial activity against Leishmania donovani amastigote forms infected in Balb/c mouse assessed as inhibition of parasitic burden in spleen at 50 mg/kg, ip administered for 5 consecutive days measured up to 7 weeks post treatment by Giemsa staining based assay. Type of series: functional, organism-based.
In series [7] the test system is Leishmania donovani. Put plainly: Induction of apoptosis in Leishmania donovani MHOM/IN/80/DD8 promastigote forms assessed as DNA fragmentation at IC50 after 48 hrs by propidium iodide staining based TUNEL assay. Type of series: functional. An outline of the steps:
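DNA fragmentation detected by TUNEL under fluorescence and phase-contrast microscopy, with counts of TUNEL-positive cells; three independent experiments.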

The subject of series [8] is Leishmania donovani. Put plainly: Antileishmanial activity against Leishmania donovani MHOM/IN/80/DD8 amastigote forms harboring luciferase gene infected in mouse J774 cells after 72 hrs by Steady-Glo reagent based luminescence assay. As to conditions: MHOM/IN/80/DD8, J774, 72 h. In kind it is functional, cell-based.
In series [9] the test system is Leishmania donovani. Put plainly: Induction of mitochondrial membrane potential loss in Leishmania donovani MHOM/IN/80/DD8 promastigote forms at 50 uM after 6 hrs by JC-1 staining based flow cytometry (reference value: 5.02%). Type of series: functional.
Series [10] can be described thus: Apparent clearance in Swiss mouse at 50 mg/kg, po by LC-MS/MS analysis. In kind it is ADME, organism-based. As to conditions: in vivo.
Series [11] relates to Leishmania donovani. Put plainly: Induction of apoptosis in Leishmania donovani MHOM/IN/80/DD8 promastigote forms assessed as late apoptotic cells at IC50 after 48 hrs by Annexin V-FITC/propidium iodide staining based flow cytometry (reference value: 0.86%). Type of series: functional. Background: A flow cytometer gives signals particle by particle.
The test system of series [12] is Mus musculus. The series is described as follows: Toxicity in Balb/c mouse infected with Leishmania donovani amastigote forms assessed as changes in body weight at 12.5 to 200 mg/kg, ip administered for 5 consecutive days. In kind it is organism-based. As to conditions: in vivo. An outline of the steps:
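L. donovani-infected BALB/c mice (15-day infection, 5 per group) dosed for five consecutive days: test compound 12.5–200 mg/kg i.p. in 8% DMSO, miltefosine orally in TDW, alone or in combination. Body weight followed after treatment.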

Series [13] relates to Leishmania donovani. Put plainly: Antileishmanial activity against Leishmania donovani amastigote forms infected in Balb/c mouse assessed as inhibition of parasitic burden in liver at 50 mg/kg, ip administered for 5 consecutive days measured 1 week post last treatment by Giemsa staining based assay relative to control. Type of series: functional. As to conditions: 168 h.
The test system of series [14] is Leishmania donovani. The series is described as follows: Antileishmanial activity against Leishmania donovani MHOM/IN/80/DD8 promastigote forms harboring luciferase gene at 6.25 to 12.5 uM up to 4 days by Steady-Glo reagent based luminescence assay. In kind it is functional. In short, it runs like this: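 Log-phase luciferase promastigotes at 1.0×10^6 at 24 °C, pH 7.4, given two-fold dilutions from 200 to 6.25 µM. RLU in lysed cultures measured daily for up to 4 days to plot growth curves. Three independent experiments.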

Series [15] deals with Mus musculus. The series is described as follows: Restoration of T cell proliferation in Balb/c mouse splenocytes infected with Leishmania donovani amastigote forms at 25 mg/kg, ip co-treated with 5 mg/kg, po miltefosine administered for 5 consecutive days measured on day 4 post last treatment followed by soluble Leishmania donovani promastigote antigen-stimulation for 72 hrs by MTT assay relative to control. In kind it is functional. An outline of the steps:
(§1)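 Splenocytes from treated infected BALB/c mice (day 4 or 7 post-treatment) isolated by Ficoll gradient, plated at 10^5/well in triplicate in phenol red-free RPMI 1640, stimulated with 5 μg/mL SLA for 72 h at 37 °C, 5% CO2. Proliferation read by MTT (0.5 mg/mL), formazan dissolved in DMSO, OD 540 nm.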
For orientation: Tetrazolium assays rely on reduction of a dye to a coloured formazan, in cell work by metabolically active cells.

Series [16] deals with Mus musculus. Put plainly: Restoration of T cell proliferation in Balb/c mouse splenocytes infected with Leishmania donovani amastigote forms at 25 mg/kg, ip co-treated with 5 mg/kg, po miltefosine administered for 5 consecutive days measured on day 7 post last treatment followed by soluble Leishmania donovani promastigote antigen-stimulation for 72 hrs by MTT assay relative to control. In kind it is functional. In short, it runs like this:
as §1

Series [17] concerns Leishmania donovani. The series is described as follows: Antileishmanial activity against Leishmania donovani MHOM/IN/80/DD8 promastigote forms harboring luciferase gene at 25 uM after 72 hrs by Steady-Glo reagent based luminescence assay relative to control. In kind it is functional. As to conditions: MHOM/IN/80/DD8, 72 h, read-out: GI. An outline of the steps: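 Exponential-phase Dd8-Luc promastigotes at 1×10^6/mL in M199 with 10% FBS, 24 °C, given 50 and 25 µM for 72 h. Vehicle 0.1% DMSO. Steady-Glo added 1:1, luminescence (RLU) read. IC50 from four-parameter Hill regression, derived only where inhibition exceeded 90%. Means of at least three independent experiments.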

Series [18] deals with Leishmania donovani. The series is described as follows: Antileishmanial activity against Leishmania donovani MHOM/IN/80/DD8 promastigote forms harboring luciferase gene at 50 uM up to 72 hrs by MTT assay relative to control. As to conditions: MHOM/IN/80/DD8, 72 h. In kind it is functional.
Series [19] can be described thus: Cytotoxicity against mouse J774 cells assessed as cell viability […] after 72 hrs by MTT assay relative to control. In kind it is cell-based. As to conditions: read-out: Activity. In short, it runs like this:
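Vero and J774 cells seeded at 1×10^5 per well for 24 h, then exposed 72 h to seven two-fold dilutions from 500 to 7.81 μM. MTT solution (5 mg/mL stock) added for 2 h at 37 °C, formazan dissolved in DMSO and read at 540 nm. CC50 derived by the Huber and Koella method.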

Consider one molecule from ChEMBL document CHEMBL3992522, “Antileishmanial Activity of Pyrazolopyridine Derivatives and Their Potential as an Adjunct Therapy with Miltefosine” (J Med Chem, 2017).

Activity calls are given as the source filed them. The rule behind the calls is not given here.

One may read the inhibition as the share of the control response that was lost under treatment. The term IC50 denotes the concentration that inhibits the measured activity by half. Higher therefore signals a need for much substance. In general, CL/F refers to the apparent clearance, not corrected for the fraction that reaches the circulation. For orientation: inhibition in vivo means the relative decrease from the control value, in per cent. For `COc1ccc(C2C3=C(CCC3=O)Nc3c2c(-c2c[nH]c4ccccc24)nn3-c2ccc(Cl)c(Cl)c2)cc1OC` (centres undefined), the inhibition entry in [1] and in series [6] was “Active” in each case. The “inhibition (INH)” value in series [2] is reported as >92%. For the same molecule, the remaining at 1 h, 1000 µM in series [3] came out at 45%. In addition, the selectivity ratio in [4] turned out to be 101. The molecule also yielded a Stability in [5] of 85%. The outcome in series [7] and in series [14] was Active. The molecule also had an IC50 in series [8] of 4.05 µM. In addition, the Activity in series [9] was 15.2%; in series [11], 21%; in [12], “Non-Toxic”. Moreover, in series [10], the apparent clearance CL/F was 47.3 mL/min/kg. Besides, the inhibition in vivo at 50 mg/kg in [13] is > 93%. The “fold change (FC)” value is given as 9.9 in series [15] and 8.4 in series [16]. Further, in series [17], the inhibition of growth at 25 µM turned out to be 91.7%. For the same molecule, the inhibition at 50 µM in series [18] is > 95%. Also, in series [19], the viability at 72 h is > 95%.
